Legend:
Format in all cases: functional, Salmonella enterica subsp. enterica serovar Typhimurium
[1] = tested on: Salmonella typhimurium; experiment: (§1) Mutagenicity determined by Ames assay in Salmonella Typhimurium strain TA98, with metabolic activation by Aroclor 1254 induced rat liver S9 at a dose of 0.5 ug/plate
Outline: (§2)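 Ames plate incorporation assay, modified per Claxton, in TA98. Compounds dissolved in DMSO. Each plate received 0.8 mg S9 protein from livers of Aroclor 1254-treated male rats, plus NADPH-generating cofactors. Each dose was run in duplicate on two or three separate occasions. Values are mean His+ revertants/plate.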

[2] = tested on: Salmonella typhimurium; experiment: (§3) Mutagenicity determined by Ames assay in Salmonella Typhimurium strain TA98, with metabolic activation by Aroclor 1254 induced rat liver S9 at a dose of 1.0 ug/plate; outline: as §2
[3] = tested on: Salmonella typhimurium; experiment: (§4) Mutagenicity determined by Ames assay in Salmonella Typhimurium strain TA98, with metabolic activation by Aroclor 1254 induced rat liver S9 at a dose of 10 ug/plate; outline: as §2
[4] = tested on: Salmonella typhimurium; experiment: (§5) Mutagenicity determined by Ames assay in Salmonella Typhimurium strain TA98, with metabolic activation by Aroclor 1254 induced rat liver S9 at a dose of 20 ug/plate; outline: as §2
[5] = tested on: Salmonella typhimurium; experiment: (§6) Mutagenicity determined by Ames assay in Salmonella Typhimurium strain TA98, with metabolic activation by Aroclor 1254 induced rat liver S9 at a dose of 5 ug/plate; outline: as §2
[6] = tested on: Salmonella typhimurium; experiment: Mutagenicity determined by Ames assay in Salmonella Typhimurium strain TA98, without metabolic activation by Aroclor 1254 induced rat liver S9 at a dose of 0.5 ug/plate; set-up: unit: revertants/plate
Outline: (§7)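 Ames plate incorporation assay in TA98, modified per Claxton, with no S9 or cofactors added. Test compounds were given from DMSO solution. Each dose level was plated in duplicate on two or three separate occasions. Read-out is mean His+ revertants/plate.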

[7] = tested on: Salmonella typhimurium; experiment: (§8) Mutagenicity determined by Ames assay in Salmonella Typhimurium strain TA98, without metabolic activation by Aroclor 1254 induced rat liver S9 at a dose of 1.0 ug/plate; outline: as §7
[8] = tested on: Salmonella typhimurium; experiment: (§9) Mutagenicity determined by Ames assay in Salmonella Typhimurium strain TA98, without metabolic activation by Aroclor 1254 induced rat liver S9 at a dose of 10 ug/plate; outline: as §7
[9] = tested on: Salmonella typhimurium; experiment: (§10) Mutagenicity determined by Ames assay in Salmonella Typhimurium strain TA98, without metabolic activation by Aroclor 1254 induced rat liver S9 at a dose of 20 ug/plate; outline: as §7
[10] = tested on: Salmonella typhimurium; experiment: (§11) Mutagenicity determined by Ames assay in Salmonella Typhimurium strain TA98, without metabolic activation by Aroclor 1254 induced rat liver S9 at a dose of 5 ug/plate; outline: as §7
[11] = tested on: Salmonella typhimurium; experiment: (§12) Specific mutagenicity in the absence of protein S9, was expressed as His+ revertants/nmol, calculated by least-square linear regression.
Outline: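 Ames plate incorporation assay in TA98 without S9; compounds in DMSO; doses in duplicate on two or three occasions. His+ revertants/nmol from least-squares linear regression of the linear part of the dose-response curve, up to 10 µg/plate for most compounds and to 5 or 20 µg/plate for others.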

[12] = tested on: Salmonella typhimurium; experiment: (§13) Specific mutagenicity in the presence of protein S9, was expressed as His+ revertants/nmol, calculated by least-square linear regression.
Outline: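 Ames plate incorporation assay in TA98 with 0.8 mg Aroclor 1254-induced male rat liver S9 protein per plate plus NADPH-generating cofactors; compounds in DMSO; doses in duplicate on two or three occasions. His+ revertants/nmol from least-squares linear regression of the dose-response curve's linear part, up to 10 µg/plate.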

[13] = tested on: Salmonella typhimurium; experiment: as §3; remark: listed apart in the source
Outline: (§14)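 Ames plate incorporation test following Claxton's modification, with compounds dissolved in DMSO. Each plate received 0.8 mg S9 protein from livers of Aroclor 1254-treated male rats plus NADPH-generating cofactors. Each dose was plated in duplicate on two or three separate occasions, and the value is the mean His⁺ revertants/plate. The positive control was 2-anthramine at 0.5 μg/plate, with DMSO as the solvent control.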

[14] = tested on: Salmonella typhimurium; experiment: as §5; outline: as §14; remark: listed apart in the source
[15] = tested on: Salmonella typhimurium; experiment: as §6; outline: as §14; remark: listed apart in the source
[16] = tested on: Salmonella typhimurium; experiment: as §8; remark: listed apart in the source
Outline: (§15)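 Ames plate incorporation test following Claxton's modification, run without S9, with compounds dissolved in DMSO. Each dose was plated in duplicate on two or three separate occasions, and the value is the mean His⁺ revertants/plate. The positive control was 2-nitrofluorene at 3 μg/plate, with DMSO as the solvent control.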

[17] = tested on: Salmonella typhimurium; experiment: as §9; outline: as §15; remark: listed apart in the source
[18] = tested on: Salmonella typhimurium; experiment: as §12; remark: listed apart in the source
Outline: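 Calculated as His⁺ revertants/nmol by least-squares linear regression over the linear portion of the no-S9 plate-incorporation dose–response (DMSO solutions, duplicate plates, two or three occasions). The fit ran to 10 μg/plate for most compounds, but for two compounds it ran to 5 or 20 μg/plate.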

[19] = tested on: Salmonella typhimurium; experiment: as §13; remark: listed apart in the source
Outline: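 Calculated as His⁺ revertants/nmol by least-squares linear regression over the linear portion of the dose–response to 10 μg/plate. Plates received 0.8 mg Aroclor 1254-induced male rat liver S9 protein with NADPH-generating cofactors. Compounds were dissolved in DMSO and plated in duplicate on two or three occasions.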

[20] = tested on: Salmonella typhimurium; experiment: as §1; outline: as §14; remark: listed apart in the source
[21] = tested on: Salmonella typhimurium; experiment: as §10; outline: as §15; remark: listed apart in the source
[22] = tested on: Salmonella typhimurium; experiment: as §11; outline: as §15; remark: listed apart in the source
[23] = tested on: Salmonella typhimurium; experiment: as §4; outline: as §14; remark: listed apart in the source

SMILES | Mutagenicity [1] | Mutagenicity [2] | Mutagenicity [3] | Mutagenicity [4] | Mutagenicity [5] | Mutagenicity [6] | Mutagenicity [7] | Mutagenicity [8] | Mutagenicity [9] | Mutagenicity [10] | Activity [11] | Activity [12] | Mutagenicity [13] | Mutagenicity [14] | Mutagenicity [15] | Mutagenicity [16] | Mutagenicity [17] | Activity [18] | Activity [19] | Mutagenicity [20] | further results
C1=CC2OC2c2ccc3c4c5c(cccc5cc3c21)C=C4 (stereo not drawn) | 58 | 71 | 272 | 350 | 176 | 28 | 26 | 39 | 46 | 34 | 0.2 | 5.6 |  |  |  |  |  |  |  |  | 
O[C@H]1C=Cc2c(ccc3c4c5c(cccc5cc23)C=C4)[C@@H]1O |  |  |  |  |  | 36 |  |  |  |  |  |  | 100 | 543 | 335 | 40 | 45 | 0.7 | 9.4 | 67 | Mutagenicity [21]: 75; Mutagenicity [22]: 43; Mutagenicity [23]: 469
O[C@H]1c2ccc3c4c5c(cccc5cc3c2[C@@H]2OC2[C@@H]1O)C=C4 (stereo partly drawn) |  |  |  |  |  | 37 |  |  |  |  |  |  | 86 | 148 | 283 | 53 | 172 | 10 | 12.9 | 51 | Mutagenicity [21]: 93; Mutagenicity [22]: 186; Mutagenicity [23]: 287
C1=Cc2c3ccc4ccccc4c3cc3cccc1c23 [BENZO[J]ACEANTHRYLENE] | 76 | 103 | 694 | 915 | 429 | 35 | 39 | 32 | 38 | 38 | 0.1 | 12.9 |  |  |  |  |  |  |  |  | 
